Experimental data: ChEMBL document CHEMBL4138069, “Design, synthesis, molecular-docking and antimycobacterial evaluation of some novel 1,2,3-triazolyl xanthenones” (Medchemcomm, 2017)
Values after ≈ are worked out from the molar mass of the structure shown.

Assays:
Staphylococcus aureus = assay: Antibacterial activity against Staphylococcus aureus MTCC 96 by agar dilution method; assay type: functional
How it was run: (§1)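 Minimum inhibitory concentration measured by agar dilution against three Gram-positive and three Gram-negative MTCC strains; read out as MIC.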

Bacillus subtilis = assay: Antibacterial activity against Bacillus subtilis MTCC 121 by agar dilution method; assay type: functional; how it was run: as §1
Bacillus cereus = assay: Antibacterial activity against Bacillus cereus MTCC 430 by agar dilution method; assay type: functional; how it was run: as §1
Escherichia coli = assay: Antibacterial activity against Escherichia coli MTCC 1652 by agar dilution method; assay type: functional; how it was run: as §1
Pseudomonas aeruginosa = assay: Antibacterial activity against Pseudomonas aeruginosa MTCC 741 by agar dilution method; assay type: functional; how it was run: as §1
Klebsiella aerogenes = assay: Antibacterial activity against Enterobacter aerogenes MTCC 111 by agar dilution method; assay type: functional; how it was run: as §1
Aspergillus niger = assay: Antifungal activity against Aspergillus niger MTCC 282; assay type: functional
How it was run: (§2)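 Antifungal read-out was MIC in μg mL–1, with fluconazole as the reference drug.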

Candida albicans = assay: Antifungal activity against Candida albicans MTCC 9062; assay type: functional; how it was run: as §2
[1] = system: Mycobacterium tuberculosis; assay: Antimycobacterial activity against Mycobacterium tuberculosis H37Rv ATCC 27294 assessed as inhibition of bacterial growth incubated for 28 days; assay type: functional; conditions: H37Rv ATCC 27294, 672 h
How it was run: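 Agar dilution in Middlebrook 7H11 with OADC, two-fold dilutions at final 50 to 0.78 μg mL–1. Inoculum from fresh 7H11 slants, adjusted to 1 mg mL–1 wet weight in 0.05% Tween 80 saline, diluted 10–2 to about 10^7 cfu mL–1; 5 μL spotted per tube. Incubated at 37 °C. MIC = lowest concentration giving complete growth inhibition, read at 28 days, in triplicate.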

[2] = Lipophilicity, log P of the compound; assay type: physicochemical; conditions: octanol/water
How it was run: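 Value is a calculated log P (clog P), computed rather than measured experimentally.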

[3] = Cytotoxicity in HEK cells assessed as inhibition of cell growth at 50 ug/ml incubated for 72 hrs by MTT assay; assay type: cell-based; conditions: human, read-out: GI
How it was run: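 HEK cells were exposed to compound at 50 μg mL–1 for 72 h. Viability was taken from cellular conversion of MTT to formazan, using a non-radioactive cell proliferation kit.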

| Compound | MIC (Staphylococcus aureus) [µg/mL] | MIC (Bacillus subtilis) [µg/mL] | MIC (Bacillus cereus) [µg/mL] | MIC (Escherichia coli) [µg/mL] | MIC (Pseudomonas aeruginosa) [µg/mL] | MIC (Klebsiella aerogenes) [µg/mL] | MIC (Aspergillus niger) [µg/mL] | MIC (Candida albicans) [µg/mL] | MIC [1] [µg/mL] | logP [2] | inhibition at 72 h, 50 ug/ml [3] [%] |
| --- | --- | --- | --- | --- | --- | --- | --- | --- | --- | --- | --- |
| O=C1CCCC2=C1C(c1cn(-c3ccccc3)nn1)c1c(ccc3ccccc13)O2 (configuration not stated) | 3.12 (≈ 7.93 µM) | 3.12 (≈ 7.93 µM) | 3.12 (≈ 7.93 µM) | 3.12 (≈ 7.93 µM) | 3.12 (≈ 7.93 µM) | 3.12 (≈ 7.93 µM) | 3.12 (≈ 7.93 µM) | 3.12 (≈ 7.93 µM) | 12.5 (≈ 31.8 µM) | 3.85 |  |
| O=C1CCCC2=C1C(c1cn(-c3ccccc3Cl)nn1)c1c(ccc3ccccc13)O2 (configuration not stated) | > 100 | > 100 | > 100 | 12.5 (≈ 29.2 µM) | 50 (≈ 117 µM) | 50 (≈ 117 µM) | 12.5 (≈ 29.2 µM) | > 100 | 25 (≈ 58.4 µM) | 4.41 |  |
| O=Cc1cn(-c2cccc(C(F)(F)F)c2)nn1 |  |  |  |  |  |  |  |  | > 25 |  |  |
| CO[C@H]1/C=C/O[C@@]2(C)Oc3c(C)c(O)c4c(O)c(c(/C=N/N5CCN(C)CC5)c(O)c4c3C2=O)NC(=O)/C(C)=C\C=C\[C@H](C)[C@H](O)[C@@H](C)[C@@H](O)[C@@H](C)[C@H](OC(C)=O)[C@@H]1C [RIFAMPIN] |  |  |  |  |  |  |  |  | 0.24 (≈ 0.292 µM) |  |  |
| COc1ccccc1-n1cc(C=O)nn1 |  |  |  |  |  |  |  |  | > 25 |  |  |
| CC1(C)CC(=O)C2=C(C1)Oc1ccc3ccccc3c1C2c1cn(-c2ccc(O)cc2)nn1 (configuration not stated) | 6.25 (≈ 14.3 µM) | 6.25 (≈ 14.3 µM) | 12.5 (≈ 28.6 µM) | 3.12 (≈ 7.13 µM) | 6.25 (≈ 14.3 µM) | 6.25 (≈ 14.3 µM) | 12.5 (≈ 28.6 µM) | 3.12 (≈ 7.13 µM) | > 25 | 4.26 |  |
| CC1(C)CC(=O)C2=C(C1)Oc1ccc3ccccc3c1C2c1cn(-c2ccc([N+](=O)[O-])cc2)nn1 (configuration not stated) | 12.5 (≈ 26.8 µM) | 6.25 (≈ 13.4 µM) | 6.25 (≈ 13.4 µM) | 3.12 (≈ 6.69 µM) | 12.5 (≈ 26.8 µM) | 3.12 (≈ 6.69 µM) | 6.25 (≈ 13.4 µM) | 3.12 (≈ 6.69 µM) | > 25 |  |  |
| CC1(C)CC(=O)C2=C(C1)Oc1ccc3ccccc3c1C2c1cn(-c2ccccc2Cl)nn1 (configuration not stated) | 3.12 (≈ 6.84 µM) | 6.25 (≈ 13.7 µM) | 3.12 (≈ 6.84 µM) | 3.12 (≈ 6.84 µM) | 6.25 (≈ 13.7 µM) | 12.5 (≈ 27.4 µM) | 3.12 (≈ 6.84 µM) | 3.12 (≈ 6.84 µM) | 25 (≈ 54.8 µM) | 5.21 |  |
| COc1ccc(-n2cc(C=O)nn2)cc1 |  |  |  |  |  |  |  |  | 12.5 (≈ 61.5 µM) |  |  |
| COc1ccc(-n2cc(C3C4=C(CC(C)(C)CC4=O)Oc4ccc5ccccc5c43)nn2)cc1 (configuration not stated) | 6.25 (≈ 13.8 µM) | 6.25 (≈ 13.8 µM) | 3.12 (≈ 6.91 µM) | 12.5 (≈ 27.7 µM) | 6.25 (≈ 13.8 µM) | 6.25 (≈ 13.8 µM) | 3.12 (≈ 6.91 µM) | 6.25 (≈ 13.8 µM) | 6.25 (≈ 13.8 µM) | 4.53 | 21.2 |
| O=Cc1cn(-c2ccccc2)nn1 |  |  |  |  |  |  |  |  | 25 (≈ 144 µM) |  |  |
| COc1ccccc1-n1cc(C2C3=C(CCCC3=O)Oc3ccc4ccccc4c32)nn1 (configuration not stated) | 6.25 (≈ 14.8 µM) | 12.5 (≈ 29.5 µM) | 25 (≈ 59 µM) | 12.5 (≈ 29.5 µM) | 6.25 (≈ 14.8 µM) | 6.25 (≈ 14.8 µM) | 12.5 (≈ 29.5 µM) | 6.25 (≈ 14.8 µM) | 25 (≈ 59 µM) | 3.73 |  |
| O=Cc1cn(-c2ccc(O)cc2)nn1 |  |  |  |  |  |  |  |  | > 25 |  |  |
| O=Cc1cn(-c2ccc([N+](=O)[O-])cc2)nn1 |  |  |  |  |  |  |  |  | > 25 |  |  |
| O=C1CCCC2=C1C(c1cn(-c3cccc(C(F)(F)F)c3)nn1)c1c(ccc3ccccc13)O2 (configuration not stated) | 6.25 (≈ 13.5 µM) | 12.5 (≈ 27.1 µM) | 25 (≈ 54.2 µM) | 12.5 (≈ 27.1 µM) | 6.5 (≈ 14.1 µM) | 12.5 (≈ 27.1 µM) | 50 (≈ 108 µM) | 50 (≈ 108 µM) | > 25 | 4.77 |  |
